{"source": "ChEMBL document CHEMBL1921792", "about": "“Synthesis and anticonvulsant activity of trans- and cis-2-(2,6-dimethylphenoxy)-N-(2- or 4-hydroxycyclohexyl)acetamides and their amine analogs” (Bioorg Med Chem, 2011)", "format_in_all_cases": "functional, organism-based", "key": {"Mus musculus [1]": {"tested_on": "Mus musculus", "experiment": "Anticonvulsant activity in mouse assessed as protection against maximal electric shock-induced seizures at 100 mg/kg, ip after 4 hrs", "parameters": "dose 100 mg/kg", "method_in_brief": "(§1)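 Phase I maximal electroshock screen in mice. Compound given ip as a suspension in 0.5% methylcellulose at 30, 100 or 300 mg/kg, tested at 30 min and 4 h. Small groups (1–8); result is number protected/number tested.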"}, "Mus musculus [2]": {"tested_on": "Mus musculus", "experiment": "Anticonvulsant activity in mouse assessed as protection against maximal electric shock-induced seizures at 100 mg/kg, ip after 0.5 hrs", "parameters": "dose 100 mg/kg", "method_in_brief": "as §1"}, "Mus musculus [3]": {"tested_on": "Mus musculus", "experiment": "Anticonvulsant activity in mouse assessed as protection against maximal electric shock-induced seizures at 30 mg/kg, ip after 0.5 hrs", "parameters": "dose 30 mg/kg", "method_in_brief": "as §1"}, "Mus musculus [4]": {"tested_on": "Mus musculus", "experiment": "Anticonvulsant activity in mouse assessed as protection against maximal electric shock-induced seizures at 30 mg/kg, ip after 4 hrs", "parameters": "dose 30 mg/kg", "method_in_brief": "as §1"}, "Mus musculus [5]": {"tested_on": "Mus musculus", "experiment": "Anticonvulsant activity in mouse assessed as protection against maximal electric shock-induced seizures at 300 mg/kg, ip after 0.5 hrs", "parameters": "dose 300 mg/kg", "method_in_brief": "as §1"}, "Mus musculus [6]": {"tested_on": "Mus musculus", "experiment": "Anticonvulsant activity in mouse assessed as protection against maximal electric shock-induced seizures at 300 mg/kg, ip after 4 hrs", "parameters": "dose 300 mg/kg", "method_in_brief": "as §1"}, "Mus musculus [7]": {"tested_on": "Mus musculus", "experiment": "Anticonvulsant activity against subcutaneous pentylenetetrazole-induced seizures in mouse at 30 mg/kg, ip after 0.5 hrs", "parameters": "dose 30 mg/kg", "method_in_brief": "(§2)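 Phase I screen in mice. Compound given ip as a suspension in 0.5% methylcellulose, read at 30 min and 4 h. Pentylenetetrazole 85 mg/kg in 0.9% NaCl was injected sc into the posterior midline and animals watched ≥30 min. Protection meant no clonic spasm lasting ≥5 s. Groups of 1–8 animals; result is protected/tested.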"}, "Mus musculus [8]": {"tested_on": "Mus musculus", "experiment": "Anticonvulsant activity against subcutaneous pentylenetetrazole-induced seizures in mouse at 30 mg/kg, ip after 4 hrs", "parameters": "dose 30 mg/kg", "method_in_brief": "as §2"}, "Mus musculus [9]": {"tested_on": "Mus musculus", "experiment": "Anticonvulsant activity against subcutaneous pentylenetetrazole-induced seizures in mouse at 100 mg/kg, ip after 0.5 hrs", "parameters": "dose 100 mg/kg", "method_in_brief": "as §2"}, "Mus musculus [10]": {"tested_on": "Mus musculus", "experiment": "Anticonvulsant activity against subcutaneous pentylenetetrazole-induced seizures in mouse at 100 mg/kg, ip after 4 hrs", "parameters": "dose 100 mg/kg", "method_in_brief": "as §2"}, "Mus musculus [11]": {"tested_on": "Mus musculus", "experiment": "Anticonvulsant activity against subcutaneous pentylenetetrazole-induced seizures in mouse at 300 mg/kg, ip after 0.5 hrs", "parameters": "dose 300 mg/kg", "method_in_brief": "as §2"}, "Mus musculus [12]": {"tested_on": "Mus musculus", "experiment": "Anticonvulsant activity against subcutaneous pentylenetetrazole-induced seizures in mouse at 300 mg/kg, ip after 4 hrs", "parameters": "dose 300 mg/kg", "method_in_brief": "as §2"}, "Rattus norvegicus [13]": {"tested_on": "Rattus norvegicus", "experiment": "Anticonvulsant activity in rat assessed as protection against maximal electric shock-induced seizures at 30 mg/kg, po after 0.5 hrs", "parameters": "dose 30 mg/kg", "method_in_brief": "(§3)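 MES test in rats dosed orally at 30 mg/kg as a suspension in 0.5% methylcellulose, read at 0.25–4 h. Four rats per time point; result is protected/tested.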"}, "Rattus norvegicus [14]": {"tested_on": "Rattus norvegicus", "experiment": "Anticonvulsant activity in rat assessed as protection against maximal electric shock-induced seizures at 30 mg/kg, po after 1 hr", "parameters": "dose 30 mg/kg", "method_in_brief": "as §3"}, "Rattus norvegicus [15]": {"tested_on": "Rattus norvegicus", "experiment": "Anticonvulsant activity in rat assessed as protection against maximal electric shock-induced seizures at 30 mg/kg, po after 2 hrs", "parameters": "dose 30 mg/kg", "method_in_brief": "as §3"}, "Rattus norvegicus [16]": {"tested_on": "Rattus norvegicus", "experiment": "Anticonvulsant activity in rat assessed as protection against maximal electric shock-induced seizures at 30 mg/kg, po after 4 hrs", "parameters": "dose 30 mg/kg", "method_in_brief": "as §3"}}, "note": "Active and inactive are the calls of the source. The calls are words filed in the database; no cut-off is given here.", "data": [{"compound": "Cc1cccc(C)c1OCC(=O)NC1CCCCC1O", "note": "(racemic; 4)", "values": [{"measurement": "Activity", "setting": "Mus musculus [1]", "result": "inactive"}, {"measurement": "Activity", "setting": "Mus musculus [2]", "result": "inactive"}, {"measurement": "Activity", "setting": "Mus musculus [3]", "result": "inactive"}, {"measurement": "Activity", "setting": "Mus musculus [4]", "result": "inactive"}, {"measurement": "Activity", "setting": "Mus musculus [5]", "result": "Active"}, {"measurement": "Activity", "setting": "Mus musculus [6]", "result": "inactive"}, {"measurement": "Activity", "setting": "Mus musculus [7]", "result": "inactive"}, {"measurement": "Activity", "setting": "Mus musculus [8]", "result": "inactive"}, {"measurement": "Activity", "setting": "Mus musculus [9]", "result": "inactive"}, {"measurement": "Activity", "setting": "Mus musculus [10]", "result": "inactive"}, {"measurement": "Activity", "setting": "Mus musculus [11]", "result": "inactive"}, {"measurement": "Activity", "setting": "Mus musculus [12]", "result": "inactive"}, {"measurement": "Activity", "setting": "Rattus norvegicus [13]", "result": "inactive"}, {"measurement": "Activity", "setting": "Rattus norvegicus [14]", "result": "inactive"}, {"measurement": "Activity", "setting": "Rattus norvegicus [15]", "result": "inactive"}, {"measurement": "Activity", "setting": "Rattus norvegicus [16]", "result": "inactive"}]}]}
